UBC13 inh: inhibitors of human UBC13 polyubiquitin chain formation. P61088. TR-FRET. inhibition, % at 20 µM. 330,000 compounds, 0.47% hits; in the data active means inhibition above about 45%, passing the limit was not always enough
Target sequence (P61088 whole entry, looked up): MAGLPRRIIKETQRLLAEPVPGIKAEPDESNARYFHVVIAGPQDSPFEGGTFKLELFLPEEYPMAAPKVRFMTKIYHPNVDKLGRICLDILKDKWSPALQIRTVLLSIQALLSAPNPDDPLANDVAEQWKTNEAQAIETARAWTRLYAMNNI
Apaf-1 inh: human Apaf-1 inhibition; reconstituted apoptosome caspase-3 activity, DEVD-Rh110 fluorescence; 330,000 compounds, 0.71% hits; inhibition, % at 20 µM; O14727; active means inhibition of at least 40% at 20 µM;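 further: plate controls were DMSO wells for no effect and DEVD-CHO caspase inhibitor wells for full effect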
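Medium: Hepes buffer, pH 7.5 / System: biochemical Apaf-1 apoptosome reconstitution / Measured by: Rh110 fluorescence, excitation 480 nm, emission 540 nm / Times: compound with Apaf-1, dATP, procaspase-3 30 min, then 50 min reaction, room temperature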
UCH37 inh: blocks the human deubiquitinase UCH37; inhibition, % (no concentration beside the values); 330,000 compounds, 0.33% hits; Q9Y5K5; AID 588478; purified proteasome/UCH37, Ub-AMC cleavage fluorescence;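 active means mean inhibition over replicate wells above about 20%, limit read from the data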;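 further: 0% = compound-free wells with enzyme and 100% = wells lacking proteasome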
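system = Proteasome-associated human UCH37 deubiquitinase | amount = 0.15 nM proteasome as dispensed | medium = pH 7.4 Tris-HCl (50 mM) with ovalbumin, ATP-MgCl2, DTT | incubation = 30 min preincubation with enzyme, 25 min cleavage at room temperature | detection = AMC fluorescence 355/460 nm | read-out basis = percent inhibition | controls = no-proteasome and no-compound wells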
MEKK3 PB1 HTS: modulators (inhibitors or enhancers) of MEK5 binding to human MEKK3 PB1 domain | bead-based flow cytometry, Alexa488-MEK5 binding to MEKK3; actives lie on both sides; 0 = blocked by unlabeled MEK5, 100 = vehicle | 290,000 compounds, 1.4% hits | binding response (% of control), % at 10 µM | Q99759 | AID 1529;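 active means binding response more than 3 SD above or below the average of its plate-row segment, actives on both sides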;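 further: Alexa488 bead fluorescence after subtracting the streptavidin-only scavenger bead signal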
Target sequence (Q99759 whole entry, looked up, the tested form may be a part): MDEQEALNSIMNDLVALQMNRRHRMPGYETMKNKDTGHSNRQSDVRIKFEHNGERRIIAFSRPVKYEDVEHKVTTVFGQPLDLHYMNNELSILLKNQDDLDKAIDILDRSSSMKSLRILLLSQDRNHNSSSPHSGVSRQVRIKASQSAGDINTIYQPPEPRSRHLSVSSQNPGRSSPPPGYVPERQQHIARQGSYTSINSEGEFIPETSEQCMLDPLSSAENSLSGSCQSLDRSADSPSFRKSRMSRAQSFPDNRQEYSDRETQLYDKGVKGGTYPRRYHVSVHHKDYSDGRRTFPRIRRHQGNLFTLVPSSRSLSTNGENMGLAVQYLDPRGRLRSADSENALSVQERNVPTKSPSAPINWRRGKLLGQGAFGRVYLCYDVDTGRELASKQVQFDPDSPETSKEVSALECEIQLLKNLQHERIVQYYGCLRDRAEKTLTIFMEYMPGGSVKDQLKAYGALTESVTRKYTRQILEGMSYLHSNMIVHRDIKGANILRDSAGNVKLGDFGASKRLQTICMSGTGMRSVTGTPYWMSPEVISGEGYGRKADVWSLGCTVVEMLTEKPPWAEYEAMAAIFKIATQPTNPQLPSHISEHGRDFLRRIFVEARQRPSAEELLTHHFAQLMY
MEKK2 WT-MEK5: raises or lowers MEK5 binding to wildtype human MEKK2 PB1 domain; Q9Y2U5; bead flow cytometry, Alexa488-MEK5 binding to MEKK2 WT; actives lie on both sides; binding response (% of control), % at 10 µM; 290,000 compounds, 1.1% hits; AID 1531; in the data active means binding response below about 67% or above about 130%
MEKK2mut PB1 HTS: signal of MEK5 binding to mutant human MEKK2 PB1 domain; bead flow cytometry, Alexa488-MEK5 binding to MEKK2 mutant; 290,000 compounds, 0.35% hits; percent response, % at 10 µM; AID 1530; in the data active means percent response above about 24%, passing the limit was not always enough
MEKK2wt confirm: raises or lowers MEK5 binding to wildtype human MEKK2, retest | AID 1892 | bead flow cytometry, Alexa488-MEK5 binding to MEKK2 WT; actives lie on both sides | binding response (% of control), % at 10 µM | shares compounds with MEKK3 PB1 HTS | 5,900 compounds, 2.4% hits; in the data active means binding response below about 16% or above about 210%; inactive means in between
MEKK2mut-MEK5: signal of MEK5 binding to mutant human MEKK2, retest | shares compounds with MEKK3 PB1 HTS | bead flow cytometry, Alexa488-MEK5 binding to MEKK2 mutant | percent response, % at 10 µM | 5,900 compounds, 2% hits | AID 1893; in the data active means percent response mostly above about 71%, no sharp cut-off; inactive means mostly below about 38%;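 further: higher means compound restores mutant binding toward wildtype level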
MEKK3-MEK5 inh: confirmation of inhibitors of MEK5 binding to human MEKK3 | shares compounds with MEKK3 PB1 HTS | bead flow cytometry, Alexa488-MEK5 binding to MEKK3; active compounds read low | binding response (% of control), % at 10 µM | 5,900 compounds, 1.8% hits | AID 1894;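 active means binding response below 72% of control, or above a set upper limit, though filed actives all read lower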;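 further: 100% = DMSO only wells and 0% = binding blocked by excess unlabeled MEK5; lower values mean stronger disruption of MEK5 binding to MEKK3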
* hit, by the source's call; [ ] = dose if it differs, or a comment. Shown are actives, neighbours in structure and some others; about 3% of the full set was active somewhere.

How did Cc1ccc(Cn2c(SCC(=O)NCC3CCCO3)nc3ccsc3c2=O)cc1 (stereo not given) do in these assays?
UBC13 inh: 29.9; Apaf-1 inh: 2.2; UCH37 inh: 4.2; MEKK3 PB1 HTS: 102.0; MEKK2 WT-MEK5: 98.0; MEKK2mut PB1 HTS: -8.0

What do the screens show for `O=C(C(=O)N1CCc2ccccc2C1)c1cn(CC(=O)N2CCCC2)c2ccccc12`?
UBC13 inh: 7.4; Apaf-1 inh: -1.0; UCH37 inh: 5.7; MEKK3 PB1 HTS: 131.0*; MEKK2 WT-MEK5: 110.0; MEKK2mut PB1 HTS: 2.0; MEKK2wt confirm: 101.0; MEKK2mut-MEK5: 2.0; MEKK3-MEK5 inh: 103.0

What do the screens show for `CCn1cc(/C=C2\SC(=O)N(CC(=O)Nc3ccc4c(c3)OCO4)C2=O)c2ccccc21`?
UBC13 inh: -18.2; Apaf-1 inh: -2.4; UCH37 inh: -0.4; MEKK3 PB1 HTS: 102.0; MEKK2 WT-MEK5: 100.0; MEKK2mut PB1 HTS: 14.0

Results for O=C(NS(=O)(=O)Oc1ccc(F)c(Cl)c1)OC[C@@H]1CCCN2CCCCC12 (stereo not given in full) ?
UBC13 inh: -3.3; Apaf-1 inh: 0.8; UCH37 inh: -1.8; MEKK3 PB1 HTS: 103.0; MEKK2 WT-MEK5: 99.0; MEKK2mut PB1 HTS: 0.0

Results for CSc1ccc2c(c1)N(CCC1CCCCN1C)c1ccccc1S2 (stereo not given) ?
UBC13 inh: 72.2*; Apaf-1 inh: 54.7*; UCH37 inh: -2.4; MEKK3 PB1 HTS: 76.0; MEKK2 WT-MEK5: 176.0*; MEKK2mut PB1 HTS: 16.0; MEKK2wt confirm: 191.0; MEKK2mut-MEK5: 64.0; MEKK3-MEK5 inh: 116.0

Results for COc1cccc2[nH]c3c(N4CCc5ccccc5C4)ncnc3c12 ?
UBC13 inh: 15.4; Apaf-1 inh: -6.3; UCH37 inh: -33.5; MEKK3 PB1 HTS: 103.0; MEKK2 WT-MEK5: 147.0*; MEKK2mut PB1 HTS: 26.0; MEKK2wt confirm: 152.0; MEKK2mut-MEK5: 26.0; MEKK3-MEK5 inh: 108.0

Results for COc1ccc(C)cc1Nc1n[n+](-c2ccccc2)c(-c2c(Cl)cccc2Cl)s1 ?
UBC13 inh: 26.3; Apaf-1 inh: 33.8; UCH37 inh: 6.4; MEKK3 PB1 HTS: 109.0; MEKK2 WT-MEK5: 127.0; MEKK2mut PB1 HTS: 7.0

What do the screens show for `Cc1ccc(-c2nnn(CC(=O)NC3CCN(Cc4ccccc4)CC3)n2)cc1`?
UBC13 inh: 29.0; Apaf-1 inh: 9.8; UCH37 inh: 1.5; MEKK3 PB1 HTS: 71.0*[inhibitor]; MEKK2 WT-MEK5: 111.0; MEKK2mut PB1 HTS: 1.0; MEKK2wt confirm: 110.0; MEKK2mut-MEK5: 0.0; MEKK3-MEK5 inh: 105.0

What do the screens show for `COCC(=O)OCC(=O)Nc1ccc(Cl)cc1[N+](=O)[O-]`?
UBC13 inh: -8.8; Apaf-1 inh: 3.0; UCH37 inh: 1.7; MEKK3 PB1 HTS: 32.0*[inhibitor]; MEKK2 WT-MEK5: 44.0*[inhibitor]; MEKK2mut PB1 HTS: -19.0; MEKK2wt confirm: 99.0; MEKK2mut-MEK5: -2.0; MEKK3-MEK5 inh: 101.0

How did CCC(C)(C(=O)NC1CCCCC1)N(Cc1cccs1)C(=O)c1ccc(=O)[nH]c1 (stereo not given) do in these assays?
UBC13 inh: -10.5; Apaf-1 inh: -1.5; UCH37 inh: -0.5; MEKK3 PB1 HTS: 96.0; MEKK2 WT-MEK5: 94.0; MEKK2mut PB1 HTS: -2.0

Results for O=C(O)[C@@H](O)[C@H](O)C(=O)O ?
UBC13 inh: -5.1; Apaf-1 inh: -5.5; UCH37 inh: 0.8; MEKK3 PB1 HTS: 105.0; MEKK2 WT-MEK5: 104.0; MEKK2mut PB1 HTS: 3.0

How did CSc1cccc(NC(=S)N(CCCN2CCCC2)Cc2cccn2Cc2ccc(Cl)cc2)c1 do in these assays?
UBC13 inh: 28.9; Apaf-1 inh: 21.7; UCH37 inh: 4.3; MEKK3 PB1 HTS: 113.0; MEKK2 WT-MEK5: 270.0*; MEKK2mut PB1 HTS: 94.0*; MEKK2wt confirm: 245.0*; MEKK2mut-MEK5: 77.0*; MEKK3-MEK5 inh: 111.0

What do the screens show for `COc1ccc(-c2nc(NC(=O)Cn3c(=O)oc4ccccc43)sc2C)cc1`?
UBC13 inh: -8.4; Apaf-1 inh: 39.1; UCH37 inh: 2.1; MEKK3 PB1 HTS: 143.0*; MEKK2 WT-MEK5: 112.0; MEKK2mut PB1 HTS: 1.0; MEKK2wt confirm: 101.0; MEKK2mut-MEK5: 1.0; MEKK3-MEK5 inh: 108.0

How did Cc1nc(SCC(=O)NC(=O)NC2CCCCC2)nc(C)c1C do in these assays?
UBC13 inh: -3.0; Apaf-1 inh: 5.2; UCH37 inh: 1.8; MEKK3 PB1 HTS: 100.0; MEKK2 WT-MEK5: 105.0; MEKK2mut PB1 HTS: 6.0

What do the screens show for `c1ccc(-c2nc(-c3ccco3)n3ccccc23)cc1`?
UBC13 inh: 10.0; Apaf-1 inh: 10.2; UCH37 inh: -109.3; MEKK3 PB1 HTS: 92.0; MEKK2 WT-MEK5: 58.0*[inhibitor]; MEKK2mut PB1 HTS: -1.0; MEKK2wt confirm: 101.0; MEKK2mut-MEK5: -10.0; MEKK3-MEK5 inh: 98.0

How did NC(=O)CSc1nnc(-c2cccs2)n1-c1ccccc1 do in these assays?
UBC13 inh: -1.5; Apaf-1 inh: 4.8; UCH37 inh: 1.1; MEKK3 PB1 HTS: 103.0; MEKK2 WT-MEK5: 110.0; MEKK2mut PB1 HTS: 3.0

How did CC(=O)N1N=C(c2cccc(NS(C)(=O)=O)c2)CC1c1ccc2c(c1)OCO2 (stereo not given) do in these assays?
UBC13 inh: -5.2; Apaf-1 inh: -20.7; UCH37 inh: 1.4; MEKK3 PB1 HTS: 99.0; MEKK2 WT-MEK5: 106.0; MEKK2mut PB1 HTS: 3.0

How did Cc1ccc(C=NNC(=O)c2csnn2)cc1 do in these assays?
UCH37 inh: 1.8

Results for COc1cccc(C2CC(c3cccs3)=NN2S(C)(=O)=O)c1OC (stereo not given) ?
UBC13 inh: -4.8; Apaf-1 inh: 4.0; UCH37 inh: 7.9; MEKK3 PB1 HTS: 86.0; MEKK2 WT-MEK5: 55.0; MEKK2mut PB1 HTS: -8.0

Results for COc1ccc(C)cc1Nc1n[n+](C)c(-c2c3ccccc3cc3ccccc23)s1 ?
UBC13 inh: -5.8; Apaf-1 inh: 3.6; UCH37 inh: 0.3; MEKK3 PB1 HTS: 100.0; MEKK2 WT-MEK5: 87.0; MEKK2mut PB1 HTS: 0.0

Results for CCOC(=O)N1CCN(CC(O)COc2ccc(C(C)C)c(C)c2)CC1 (stereo not given) ?
UBC13 inh: 5.2; Apaf-1 inh: 16.0; UCH37 inh: 0.8; MEKK3 PB1 HTS: 99.0; MEKK2 WT-MEK5: 102.0; MEKK2mut PB1 HTS: 5.0

How did O=C(NCCCn1ccnc1)c1ccc(COc2ccccc2)o1 do in these assays?
UBC13 inh: 3.0; Apaf-1 inh: 0.2; UCH37 inh: 5.0

Screens (PubChem BioAssay)
